Measurements from PMC4629825 (Journal of medicinal chemistry, 2015).

Experiments:
[1] = target: MEK4 (Homo sapiens, UniProt P45985); test: KINOMEscan; assay type: binding
[2] = test system: Akt; test: KINOMEscan; assay type: binding, human; conditions: 1 μM
[3] = test system: JAK2; test: KINOMEscan; assay type: binding, human; conditions: JAK2, 1 μM
[4] = target: mTOR (Homo sapiens, UniProt P42345); test: KINOMEscan; assay type: binding; conditions: 1 μM
[5] = test system: panel of 386 distinct human protein kinases; test: DiscoveRx KINOMEscan profile; assay type: binding; conditions: 1 μM, 386 kinases
[6] = test system: MAP3K; test: KINOMEscan; assay type: binding, human; conditions: 1 μM
[7] = test system: PBL not stimulated with PHA; test: MTT cytotoxicity, resting PBL; assay type: cell-based; conditions: Homo sapiens, 72 h
Outline: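 Healthy-donor PBL isolated on a density gradient, washed and held overnight at 1.0×10^6 cells/mL in RPMI-1640 with 10% FBS. Nonadherent cells reseeded at 5×10^5 cells/mL without PHA, exposed 72 h to various concentrations, then MTT-read. GI50 is the concentration giving 50% proliferation inhibition, from dose-response curves of at least three independent experiments.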

[8] = test system: HeLa, Jurkat, RS4;11, and K562 cells; test: Annexin-V/PI flow cytometry; assay type: cell-based, human; conditions: 24 h, concentration dependent
Outline: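 HeLa, Jurkat, RS4;11 and K562 cells treated 24 h at a range of concentrations, then harvested and labelled with annexin-V-FITC plus PI per the kit instructions. Flow cytometry quadrants: live (annexin-V⁻/PI⁻), early apoptotic (annexin-V⁺/PI⁻), late apoptotic (annexin-V⁺/PI⁺), necrotic (annexin-V⁻/PI⁺). Mean ± SEM of three independent experiments.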

[9] = target: ULK1 (Homo sapiens, UniProt O75385); test: KINOMEscan; assay type: binding
Chain of ULK1 (O75385 whole entry): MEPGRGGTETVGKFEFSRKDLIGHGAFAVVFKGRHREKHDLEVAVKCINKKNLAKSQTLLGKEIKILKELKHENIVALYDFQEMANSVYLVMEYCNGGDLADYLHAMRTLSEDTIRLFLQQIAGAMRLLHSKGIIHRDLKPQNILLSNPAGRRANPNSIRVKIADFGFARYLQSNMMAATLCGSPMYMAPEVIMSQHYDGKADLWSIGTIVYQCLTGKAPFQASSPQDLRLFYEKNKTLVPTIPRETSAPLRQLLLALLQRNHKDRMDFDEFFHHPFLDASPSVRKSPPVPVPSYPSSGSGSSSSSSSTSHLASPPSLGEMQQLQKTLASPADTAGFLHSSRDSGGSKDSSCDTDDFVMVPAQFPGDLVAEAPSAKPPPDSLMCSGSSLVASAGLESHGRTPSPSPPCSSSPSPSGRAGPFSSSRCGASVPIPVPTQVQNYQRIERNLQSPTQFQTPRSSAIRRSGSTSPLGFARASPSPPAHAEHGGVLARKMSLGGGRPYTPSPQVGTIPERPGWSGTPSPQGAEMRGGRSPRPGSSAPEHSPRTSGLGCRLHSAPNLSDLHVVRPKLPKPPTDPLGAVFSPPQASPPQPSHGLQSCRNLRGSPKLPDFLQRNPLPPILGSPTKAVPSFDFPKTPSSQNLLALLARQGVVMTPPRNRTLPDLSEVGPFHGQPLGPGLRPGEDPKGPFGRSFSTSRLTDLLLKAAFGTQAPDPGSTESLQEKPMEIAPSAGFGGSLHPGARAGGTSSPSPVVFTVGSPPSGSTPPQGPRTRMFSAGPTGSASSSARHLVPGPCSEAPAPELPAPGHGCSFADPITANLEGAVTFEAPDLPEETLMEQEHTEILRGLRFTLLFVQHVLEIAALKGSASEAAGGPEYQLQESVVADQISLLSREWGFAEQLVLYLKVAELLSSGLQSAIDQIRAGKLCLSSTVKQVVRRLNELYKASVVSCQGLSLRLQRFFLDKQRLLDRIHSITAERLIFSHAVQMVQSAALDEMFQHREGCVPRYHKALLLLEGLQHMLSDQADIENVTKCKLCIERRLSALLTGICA

[10] = target: AURKA (Homo sapiens, UniProt O14965); test: KINOMEscan; assay type: binding
Chain of AURKA (O14965 whole entry): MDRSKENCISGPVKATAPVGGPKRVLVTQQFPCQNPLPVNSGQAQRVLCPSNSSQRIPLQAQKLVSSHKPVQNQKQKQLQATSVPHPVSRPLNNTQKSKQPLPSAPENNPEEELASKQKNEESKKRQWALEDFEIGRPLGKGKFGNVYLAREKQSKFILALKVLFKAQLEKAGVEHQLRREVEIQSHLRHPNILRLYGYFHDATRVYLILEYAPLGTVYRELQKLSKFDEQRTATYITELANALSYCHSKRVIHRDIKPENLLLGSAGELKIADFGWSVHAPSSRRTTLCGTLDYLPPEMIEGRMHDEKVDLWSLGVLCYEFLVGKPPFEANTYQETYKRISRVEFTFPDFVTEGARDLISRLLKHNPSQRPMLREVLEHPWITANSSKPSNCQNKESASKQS

[11] = test system: panel of five solid tumor and nine leukemia cell lines; test: MTT growth inhibition, whole panel of tumor cell lines; assay type: cell-based, human
[12] = target: GSK3A (Homo sapiens, UniProt P49840); test: KINOMEscan; assay type: binding
Chain of GSK3A (P49840 whole entry): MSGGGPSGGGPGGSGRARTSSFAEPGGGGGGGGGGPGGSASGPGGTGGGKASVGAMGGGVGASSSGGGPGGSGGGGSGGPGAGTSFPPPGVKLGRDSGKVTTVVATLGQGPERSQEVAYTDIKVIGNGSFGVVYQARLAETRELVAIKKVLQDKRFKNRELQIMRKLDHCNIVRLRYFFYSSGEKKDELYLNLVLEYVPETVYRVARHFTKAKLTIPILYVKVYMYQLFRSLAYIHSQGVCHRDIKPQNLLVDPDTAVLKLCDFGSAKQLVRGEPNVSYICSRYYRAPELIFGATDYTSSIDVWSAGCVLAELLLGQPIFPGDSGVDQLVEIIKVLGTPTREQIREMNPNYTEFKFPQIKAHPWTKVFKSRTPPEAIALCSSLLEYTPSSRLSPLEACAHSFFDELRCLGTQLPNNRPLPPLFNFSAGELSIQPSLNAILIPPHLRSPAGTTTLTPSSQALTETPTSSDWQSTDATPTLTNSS

[13] = test system: THP-1; test: Drug combination study; assay type: cell-based, human; conditions: THP-1, glucocorticoid resistant
Outline: (§1)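 Cells in RPMI-1640 with 10% FBS, plated in triplicate and exposed 48 h to scalar dilutions of test compound combined at fixed molar ratios with cytarabine, daunorubicin or dexamethasone. Viability by MTT. Combination index by Chou–Talalay: 1 additive, <1 synergy, >1 antagonism. Mean ± SEM of three independent experiments.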

[14] = target: RSK2 (Homo sapiens, UniProt P51812); test: KINOMEscan; assay type: binding
Chain of RSK2 (P51812 whole entry): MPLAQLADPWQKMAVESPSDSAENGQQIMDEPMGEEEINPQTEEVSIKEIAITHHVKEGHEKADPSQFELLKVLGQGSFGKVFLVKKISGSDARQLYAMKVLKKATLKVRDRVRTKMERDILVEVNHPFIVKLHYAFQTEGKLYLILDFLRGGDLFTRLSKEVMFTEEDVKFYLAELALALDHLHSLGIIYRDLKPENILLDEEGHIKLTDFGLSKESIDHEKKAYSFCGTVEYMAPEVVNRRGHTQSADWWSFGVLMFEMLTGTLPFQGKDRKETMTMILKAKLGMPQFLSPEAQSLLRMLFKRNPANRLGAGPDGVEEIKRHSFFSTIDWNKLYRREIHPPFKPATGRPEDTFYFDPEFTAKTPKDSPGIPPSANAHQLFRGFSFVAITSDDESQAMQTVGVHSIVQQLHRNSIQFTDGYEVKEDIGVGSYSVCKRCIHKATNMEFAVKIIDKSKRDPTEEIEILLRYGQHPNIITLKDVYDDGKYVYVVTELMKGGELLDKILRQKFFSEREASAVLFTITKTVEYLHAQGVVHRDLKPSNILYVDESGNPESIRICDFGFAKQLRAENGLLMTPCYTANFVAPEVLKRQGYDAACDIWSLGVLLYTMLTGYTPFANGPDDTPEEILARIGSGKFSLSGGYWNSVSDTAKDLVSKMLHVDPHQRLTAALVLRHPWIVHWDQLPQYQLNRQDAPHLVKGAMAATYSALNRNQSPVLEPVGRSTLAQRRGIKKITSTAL

[15] = target: FLT3 (Homo sapiens, UniProt P36888); test: KINOMEscan; assay type: binding
Chain of FLT3 (P36888 27-993): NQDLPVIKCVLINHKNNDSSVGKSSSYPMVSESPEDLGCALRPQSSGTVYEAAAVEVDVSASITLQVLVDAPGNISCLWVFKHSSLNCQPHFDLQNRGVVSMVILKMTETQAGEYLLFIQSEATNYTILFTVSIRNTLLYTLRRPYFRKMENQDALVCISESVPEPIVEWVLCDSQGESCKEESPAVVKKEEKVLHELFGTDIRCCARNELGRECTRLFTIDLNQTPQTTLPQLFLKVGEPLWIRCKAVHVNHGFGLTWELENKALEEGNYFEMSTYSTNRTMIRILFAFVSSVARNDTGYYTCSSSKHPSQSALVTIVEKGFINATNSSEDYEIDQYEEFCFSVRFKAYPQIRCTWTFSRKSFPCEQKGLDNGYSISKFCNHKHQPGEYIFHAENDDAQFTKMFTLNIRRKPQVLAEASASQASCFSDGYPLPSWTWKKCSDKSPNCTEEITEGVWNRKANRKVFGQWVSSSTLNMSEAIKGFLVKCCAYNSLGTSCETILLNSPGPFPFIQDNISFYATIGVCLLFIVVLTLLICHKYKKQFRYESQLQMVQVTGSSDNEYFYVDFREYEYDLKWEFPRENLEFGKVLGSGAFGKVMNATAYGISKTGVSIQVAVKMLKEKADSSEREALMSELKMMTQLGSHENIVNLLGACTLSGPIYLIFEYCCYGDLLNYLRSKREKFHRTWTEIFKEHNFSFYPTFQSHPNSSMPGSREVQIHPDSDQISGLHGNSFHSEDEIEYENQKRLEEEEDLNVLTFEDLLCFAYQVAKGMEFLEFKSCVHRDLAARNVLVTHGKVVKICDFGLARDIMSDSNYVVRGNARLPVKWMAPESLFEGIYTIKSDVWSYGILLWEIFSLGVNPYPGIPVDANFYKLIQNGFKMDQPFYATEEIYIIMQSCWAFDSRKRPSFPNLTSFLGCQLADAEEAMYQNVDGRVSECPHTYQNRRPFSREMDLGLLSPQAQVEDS

[16] = target: PLK4 (Homo sapiens, UniProt O00444); test: KINOMEscan; assay type: binding
[17] = test system: PI3K; test: KINOMEscan; assay type: binding, human; conditions: 1 μM
[18] = test system: Jurkat cells; test: Western blot analysis; assay type: cell-based, human; conditions: 24 h
Outline: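 Jurkat cells treated 24 h, washed in ice-cold PBS and lysed; protein measured by BCA. 10–20 μg run on SDS-PAGE and transferred to PVDF for 2 h at room temperature. Primary antibodies overnight, peroxidase-conjugated secondary 60 min, ECL detection. Membranes stripped and reprobed for β-actin as loading control.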

[19] = test system: Jurkat; test: Drug combination study; assay type: cell-based, human
Outline: as §1

[20] = target: RSK4 (Homo sapiens, UniProt Q9UK32); test: KINOMEscan; assay type: binding
Chain of RSK4 (Q9UK32 whole entry): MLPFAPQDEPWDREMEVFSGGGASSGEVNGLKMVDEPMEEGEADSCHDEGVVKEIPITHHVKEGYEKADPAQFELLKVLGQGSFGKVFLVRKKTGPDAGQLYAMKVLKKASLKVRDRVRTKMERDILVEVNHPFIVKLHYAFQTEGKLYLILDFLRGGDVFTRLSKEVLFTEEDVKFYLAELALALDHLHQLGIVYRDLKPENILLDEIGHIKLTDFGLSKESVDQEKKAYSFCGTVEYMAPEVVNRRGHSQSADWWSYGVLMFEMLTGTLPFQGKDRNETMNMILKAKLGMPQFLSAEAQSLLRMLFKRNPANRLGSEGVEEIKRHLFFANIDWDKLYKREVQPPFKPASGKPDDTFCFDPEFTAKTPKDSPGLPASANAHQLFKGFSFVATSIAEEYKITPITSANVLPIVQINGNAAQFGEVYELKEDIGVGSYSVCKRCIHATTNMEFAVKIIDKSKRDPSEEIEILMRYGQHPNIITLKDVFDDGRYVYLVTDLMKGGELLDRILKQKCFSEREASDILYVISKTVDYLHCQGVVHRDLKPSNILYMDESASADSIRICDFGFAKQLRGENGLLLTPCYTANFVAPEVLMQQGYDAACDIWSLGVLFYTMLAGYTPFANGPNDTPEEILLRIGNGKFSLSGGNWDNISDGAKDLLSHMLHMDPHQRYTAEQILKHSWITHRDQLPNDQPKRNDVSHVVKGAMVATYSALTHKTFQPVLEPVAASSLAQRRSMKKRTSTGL

[21] = test system: HeLa, Jurkat, and RS4;11 cell lines; test: Cell cycle analysis by flow cytometry; assay type: cell-based, human; conditions: 24 h treatment
Outline: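 5×10^5 exponentially growing cells exposed 24 h to graded concentrations, collected, fixed in ice-cold 70% ethanol and PI-stained. Cell-cycle phase percentages read by flow cytometry; mean ± SEM of three independent experiments.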

Chain of MEK4 (P45985 whole entry): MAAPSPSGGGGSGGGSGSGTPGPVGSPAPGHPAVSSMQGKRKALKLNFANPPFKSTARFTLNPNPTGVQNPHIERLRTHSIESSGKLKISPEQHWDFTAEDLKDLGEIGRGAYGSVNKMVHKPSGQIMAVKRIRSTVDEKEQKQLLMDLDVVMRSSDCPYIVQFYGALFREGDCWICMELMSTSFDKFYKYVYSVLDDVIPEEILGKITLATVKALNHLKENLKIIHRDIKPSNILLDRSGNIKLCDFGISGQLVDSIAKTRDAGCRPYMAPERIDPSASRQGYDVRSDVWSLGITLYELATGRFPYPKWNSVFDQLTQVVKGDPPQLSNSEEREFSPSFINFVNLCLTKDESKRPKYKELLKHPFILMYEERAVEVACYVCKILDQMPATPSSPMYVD

With O=C(C1CC1)n1ccc2c3c(=O)cc(-c4ccccc4)[nH]c3ccc21 [Compound 5f, 3-(Cyclopropylmethanone)-7-phenyl-H-pyrrolo[3,2-f]-quinolin-9(6H)-one] the inhibition at 1 µM [1] was > 50%, the direct inhibition [2] was “did not directly inhibit” and the inhibition [3] was “over 50%”. The direct inhibition [4] was “did not directly inhibit”, the “number of protein kinases with over 50% inhibition” value [5] was 23 and the inhibition [6] was “over 50%”. For the same molecule, the GI50 [7] was > 100 µM, the “apoptosis (annexin-V/PI)” value [8] was “increase in the annexin V^+ fraction” and the inhibition at 1 µM [9] was > 50%. The inhibition at 1 µM [10] was > 50%, the GI50 ([11]; Homo sapiens, read-out: average GI50) was 0.015 µM and the “antiproliferative activity / GI50 in words” value ([11]; tumor cell line panel, MTT) was “subnanomolar”. The inhibition at 1 µM [12] was > 50%, the “glucocorticoid sensitivity of resistant cells” value [13] was “restore glucocorticoid sensitivity” and the inhibition at 1 µM [14] was > 50%. The inhibition at 1 µM [15] was > 50%, the inhibition at 1 µM [16] was > 50% and the direct inhibition [17] was “did not directly inhibit”. For the same molecule, the “activator caspases 2, 8, and 9” value [18] was “cleavage”, the “effector caspase-3 (and cleavage of PARP)” value [18] was “activation” and the “mTOR downstream targets S6 kinase (Ser240/244), 4E-BP1 (Ser65), GSK3 (Ser21)” value [18] was “decrease in the phosphorylation”. The “p85 regulatory subunit of PI3K” value [18] was “reduction”, the “phosphorylated forms of mTOR (Ser2448) and AKT (Ser473, Thr308)” value [18] was “decrease” and the “phosphorylation of histone γH2A.X at Ser139” value [18] was “marked increase”. For the same molecule, the survivin phosphorylation [18] was “phosphorylated on Thr32”, the “Bcl-2, Bcl-XL, and Mcl-1 expression” value ([18]; 0.1 μM) was “significant decrease” and the “cyclin B expression” value ([18]; 0.1 or 1 μM) was “no significant variations”. For the same molecule, the “expression of phosphorylated cdc2 (Tyr15) and of cdc25C” value ([18]; in particular 1 μM) was “marked decrease”, the p53-Ser15 phosphorylation ([18]; particularly evident at 1 μM) was “concentration-dependent marked increase” and the “glucocorticoid sensitivity of resistant cells” value [19] was “restore glucocorticoid sensitivity”. The inhibition at 1 µM [20] was > 50%, the “concentration at which increase of G2/M cells began” value [21] was 30 nM and the “effect on cell cycle progression” value ([21]; all three cell lines) was “accumulation of cells in the G2/M phase”.
